Compound activity from PubChem BioAssay.
An excerpt weighted towards active compounds, which were near 2.1% of everything screened.
IMP-1 inh = inhibitors of Pseudomonas aeruginosa IMP-1 metallo-beta-lactamase; purified IMP-1, nitrocefin hydrolysis, epi-absorbance fluorescence; inhibition, % at 5.6 µM; 0.45% of 290,000 active; AID 1556;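 active = inhibition above the mean plus 3 SD of all compounds in the same screening run, cut at about 4.5% in these data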;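 note: 0% = IMP-1 with DMSO and 100% = DMSO wells lacking enzyme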
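Assay system: purified IMP-1; Quantity: IMP-1 0.2 nM before substrate addition; Medium: HEPES buffer pH 7.1 with ZnSO4 and Brij 35; Incubation: 15 min enzyme–compound preincubation, then 25 min nitrocefin reaction, 25 °C; Signal: fluorescence quenching readout, ex 480/em 530 nm; Controls: DMSO with and without IMP-1; Repeats: singlicate testing.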
PKA-R1A activ = activators of PKA-R1A complex | PKA-R1A dissociation, Cy5-IP20 fluorescence polarization; scaled: DMSO 0%, 113 µM cGMP 100% | activation, % at 11.4 µM | 0.083% of 340,000 active;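 active = percent activation above the mean of all tested compounds plus 3 SD, cut at about 19% in these data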;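 note: higher means more PKAc released from R1A so a rise in polarization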
bovine MsrA act = bovine methionine sulfoxide reductase A activation. purified bovine MsrA, absorbance read-out. activation, % at 10.6 µM. 0.3% of 360,000 active. AID 602163; in the data active = activation above about 7.5%;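 note: 0% = vehicle and 100% = reference activator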
PKA-R2B activ = activators of human PKA-R2B complex; 0.079% of 340,000 active; PKA-R2B holoenzyme dissociation, Cy5-IP20 fluorescence polarization; R2B truncated from residue 108, S112A mutant; 0% DMSO only, 100% 113 µM cGMP; P22694+P31323; activation, % at 11.4 µM; AID 504700;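 active = activation above a cutoff set at the mean over all compounds plus 3 SD, cut at about 18% in these data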;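 note: higher means more holoenzyme dissociation and a rise in polarization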
Target sequence (P31323 whole entry, looked up, other chains not shown, the tested form may be a part): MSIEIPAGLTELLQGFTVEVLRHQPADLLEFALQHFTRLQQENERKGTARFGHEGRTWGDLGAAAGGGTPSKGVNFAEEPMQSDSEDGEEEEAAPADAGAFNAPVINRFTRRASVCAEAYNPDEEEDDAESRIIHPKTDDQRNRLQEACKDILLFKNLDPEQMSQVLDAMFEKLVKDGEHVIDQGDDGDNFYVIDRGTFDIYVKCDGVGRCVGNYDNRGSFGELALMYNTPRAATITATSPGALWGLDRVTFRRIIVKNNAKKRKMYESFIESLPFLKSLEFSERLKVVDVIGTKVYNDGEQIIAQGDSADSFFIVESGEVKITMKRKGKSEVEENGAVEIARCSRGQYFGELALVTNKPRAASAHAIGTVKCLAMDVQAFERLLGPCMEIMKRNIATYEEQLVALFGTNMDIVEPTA
VIM-2 inh = inhibitors of Pseudomonas aeruginosa VIM-2 metallo-beta-lactamase; inhibition, % at 5.6 µM; AID 1527; 0.89% of 290,000 active; purified VIM-2, nitrocefin hydrolysis, epi-absorbance fluorescence;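 active = inhibition above the mean of all tested compounds plus 3 SD, cutoff set per screening run, cut at about 7.5% in these data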;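 note: red hydrolysis product quenches plate fluorescence so inhibitors raise well fluorescence; 0% = enzyme with DMSO and 100% = DMSO without enzyme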
MsrA inhibitor = inhibits bovine methionine sulfoxide reductase A | purified bovine MsrA, absorbance read-out | inhibition, % at 15.5 µM | 0.75% of 360,000 active | AID 651718; in the data active = inhibition above about 4.5%;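 note: 0% = vehicle wells with enzyme and 100% = reference inhibitor wells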
* = called active by the depositor.

`COc1cc(/C=C2\CCC/C(=C\c3ccc(O)c(OC)c3)C2=O)ccc1O` gave IMP-1 inh -0.1, PKA-R1A activ -0.7, bovine MsrA act -0.6, PKA-R2B activ -0.9, VIM-2 inh 11.3* and MsrA inhibitor 2.0.
Screening CC(=NCCCn1ccnc1)C1=C(O)c2ccccc2C1=O returned IMP-1 inh -4.5, PKA-R1A activ -0.8, bovine MsrA act -2.9, PKA-R2B activ -6.4, VIM-2 inh 11.8* and MsrA inhibitor 1.1.
CNc1cncc(-c2ccc(O)cc2C)n1 was read as bovine MsrA act -2.8 and MsrA inhibitor 1.2.
CN1/C(=C\C=C(C#N)C#N)C(C)(C)c2ccccc21 was read as IMP-1 inh -2.6, PKA-R1A activ 2.5, bovine MsrA act -15.9, PKA-R2B activ 1.1, VIM-2 inh -2.0 and MsrA inhibitor -0.3.
O=C(O)CN1CCCC1=Nc1ccccc1 was read as IMP-1 inh 4.8*, PKA-R1A activ -0.6, bovine MsrA act -2.3, PKA-R2B activ -0.2, VIM-2 inh 2.5 and MsrA inhibitor -2.1.
For CC(=C1SC(=S)NC1=O)c1ccc(Cl)c(O)c1 the results were MsrA inhibitor 2.4.
For COc1ccc(/C=C2\N=C(SC)NC2=O)cc1 the results were IMP-1 inh -6.5, PKA-R1A activ 2.6, bovine MsrA act -5.7, PKA-R2B activ -8.1, VIM-2 inh -2.7 and MsrA inhibitor 2.3.
Screening COc1ccc(C(C)NC(=O)C2CCN(CCCc3ccccc3)CC2)cc1OC (stereo unspecified) returned bovine MsrA act 2.4 and MsrA inhibitor -0.4.
For Cc1ccc(N2CC(C)Cn3c2nc2c3c(=O)[nH]c(=O)n2C)cc1C (stereo unspecified) the results were IMP-1 inh -1.8, PKA-R1A activ -6.8, bovine MsrA act -1.1, PKA-R2B activ -9.6, VIM-2 inh 8.7* and MsrA inhibitor 0.9.
For CCOC(=O)c1cc2occc2n1Cc1c(F)cccc1Cl the results were IMP-1 inh -1.0, PKA-R1A activ 5.2, bovine MsrA act -3.3, PKA-R2B activ -6.6, VIM-2 inh -2.7 and MsrA inhibitor -0.2.
`CCc1nc(NCc2cccnc2)c2oc3ccccc3c2n1` gave IMP-1 inh -3.0, PKA-R1A activ 0.3, bovine MsrA act -8.4, PKA-R2B activ 5.7, VIM-2 inh 11.5* and MsrA inhibitor -1.1.
CCCn1c(C(C)Nc2nc(-c3cccc(Br)c3)cs2)nc2ccccc21 (stereo unspecified) was read as IMP-1 inh -1.2, PKA-R1A activ 8.9, bovine MsrA act -4.9, PKA-R2B activ 1.5, VIM-2 inh 7.9* and MsrA inhibitor -0.1.
Screening CC(OC(=O)Cc1c[nH]c2ccccc12)C(=O)N(C)c1ccccc1 (stereo unspecified) returned PKA-R1A activ -3.2, bovine MsrA act -6.1, PKA-R2B activ 4.4 and MsrA inhibitor -0.7.
For Cc1c(/C(O)=C2\C(=O)C(=O)N(CCCN(C)C)C2c2ccco2)cnn1-c1ccccc1 (stereo unspecified) the results were PKA-R1A activ -10.4, bovine MsrA act -5.6, PKA-R2B activ -5.3 and MsrA inhibitor -0.2.
For CN1CCN(c2nc(-c3ccccn3)nc3ccccc23)CC1 the results were IMP-1 inh -22.1, PKA-R1A activ 7.2, bovine MsrA act -0.8, PKA-R2B activ 7.2, VIM-2 inh 3.0 and MsrA inhibitor 2.2.
Screening CCCc1nc2ccc(Cl)cn2c1Cc1ccccc1 returned bovine MsrA act -5.9 and MsrA inhibitor 0.5.
`Cc1c(C=O)c2ccccn2c1C(=O)c1cccs1` gave IMP-1 inh -1.9, PKA-R1A activ -0.6, bovine MsrA act -10.6, PKA-R2B activ -12.2, VIM-2 inh 8.3* and MsrA inhibitor 2.2.
For CCOC(=O)COc1nc(OC)nc(N2CCOCC2)n1 the results were IMP-1 inh -3.4, PKA-R1A activ 12.2, bovine MsrA act -6.2, PKA-R2B activ 3.5, VIM-2 inh -1.0 and MsrA inhibitor 0.4.
Screening O=C(O)C1Nc2c(O)cccc2C2C=CCC12 (stereo unspecified) returned IMP-1 inh -1.7, PKA-R1A activ -2.6, bovine MsrA act -4.6, PKA-R2B activ 1.4, VIM-2 inh 11.7* and MsrA inhibitor 0.1.
Screening COc1ccc(Cl)cc1Nc1nc(-c2sc(NC(=O)CC(C)C)nc2C)cs1 returned IMP-1 inh 6.8*, PKA-R1A activ 0.7, bovine MsrA act -4.2, PKA-R2B activ -9.4, VIM-2 inh 0.1 and MsrA inhibitor 2.2.
COc1cnc(SC)nc1Nc1ccc(C#N)cc1 was read as IMP-1 inh -2.9, PKA-R1A activ 1.5, bovine MsrA act -8.2, PKA-R2B activ -12.2, VIM-2 inh 9.1* and MsrA inhibitor 4.2.
COc1ccccc1Cc1c(-c2ccccc2)nc2ccc(C)cn12 was read as MsrA inhibitor -0.3.
Screening O=C(N/N=C/c1ccc(OC(=O)c2ccc(Br)cc2)cc1)c1ccncc1 returned IMP-1 inh 7.6*, PKA-R1A activ -12.8, bovine MsrA act -3.0, PKA-R2B activ -3.2, VIM-2 inh -2.6 and MsrA inhibitor 0.8.
O=[n+]1c2c(n([O-])c3cc(Br)ccc31)CCCC2 was read as IMP-1 inh -0.6, PKA-R1A activ 3.2, bovine MsrA act -4.2, PKA-R2B activ -10.1, VIM-2 inh -1.8 and MsrA inhibitor 0.9.
`COc1cc2c(C#CCCCO)c(-c3ccsc3)oc(=O)c2cc1OC` gave PKA-R1A activ 7.5, bovine MsrA act -3.4, PKA-R2B activ 1.6 and MsrA inhibitor -0.4.
`S=c1nc(-c2ccccc2)n(-c2ccccc2)[nH]1` gave IMP-1 inh -0.1, PKA-R1A activ 0.9, bovine MsrA act 4.7, PKA-R2B activ -1.4, VIM-2 inh 9.8* and MsrA inhibitor -0.9.
`CCc1ccc(OCc2cccc(C(=O)N/N=C\c3cnn(C)c3C)c2)cc1` gave IMP-1 inh 6.4*, PKA-R1A activ 0.9, bovine MsrA act -7.4, PKA-R2B activ -3.8, VIM-2 inh -1.7 and MsrA inhibitor 0.1.
`Cn1nc(-c2ccc(C(=O)NCC3CCCO3)cc2)c2ccccc2c1=O` (stereo unspecified) gave IMP-1 inh -2.4, PKA-R1A activ 7.7, bovine MsrA act -6.0, PKA-R2B activ -10.5, VIM-2 inh 2.5 and MsrA inhibitor -0.4.
Screening COc1ccc(C2C3=C(CC(c4ccco4)CC3=O)Nc3ccccc3N2C(C)=O)cc1 (stereo unspecified) returned IMP-1 inh -5.3, PKA-R1A activ 0.6, bovine MsrA act -4.1, PKA-R2B activ -4.8, VIM-2 inh -0.2 and MsrA inhibitor 5.3*.
